Measured values as given in ChEMBL document CHEMBL1142272, “Fused bicyclic pyrrolizinones as new scaffolds for human NK1 antagonists” (Bioorg Med Chem, 2008).
Active and inactive are the calls of the source. The calls are words filed in the database; no cut-off is given here.

Assays:
Substance-P receptor [1] = biological target: T1, Substance-P receptor (Homo sapiens, UniProt P25103); assay: Displacement of [125I]L-703606 from human NK1 expressed in CHO cells; type: cell-based
Substance-P receptor [2] = biological target: T1, Substance-P receptor; assay: Displacement of [125I]L-703606 from human NK1 expressed in CHO cells in presence of 50% human serum at 0.1 uM; type: cell-based
Meriones unguiculatus [3] = assay: Brain penetration in gerbils assessed as inhibition of GR-73632-induced foot tapping at 1 mg/kg, iv; type: functional
Procedure, shortened: (§1)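 Gerbils receive the test compound by iv injection. Hindlimb thumping (foot tapping) is then elicited by central administration of an NK1 agonist. Inhibition of the thumping is scored as % inhibition at 0 h after 1 mg/kg iv, or at 24 h after 3 mg/kg. Dose titrations at 0 and 24 h give an ID50.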

Meriones unguiculatus [4] = assay: Brain penetration in gerbils assessed as inhibition of GR-73632-induced foot tapping at 3 mg/kg, iv after 24 hrs; type: functional; procedure, shortened: as §1
Substance-P receptor [5] = biological target: T1, Substance-P receptor; assay: Displacement of [125I]L-703606 from human NK1 expressed in CHO cells at 0.1 uM; type: cell-based
Substance-P receptor [6] = biological target: T1, Substance-P receptor; assay: Displacement of [125I]L-703606 from human NK1 expressed in CHO cells in presence of 50% human serum; type: cell-based
Meriones unguiculatus [7] = species on record: Meriones unguiculatus; assay: Brain penetration in gerbils assessed as inhibition of GR-73632-induced foot tapping; type: functional; details: read-out: ID50 (the source's name); procedure, shortened: as §1

T1 sequence (P25103 whole entry): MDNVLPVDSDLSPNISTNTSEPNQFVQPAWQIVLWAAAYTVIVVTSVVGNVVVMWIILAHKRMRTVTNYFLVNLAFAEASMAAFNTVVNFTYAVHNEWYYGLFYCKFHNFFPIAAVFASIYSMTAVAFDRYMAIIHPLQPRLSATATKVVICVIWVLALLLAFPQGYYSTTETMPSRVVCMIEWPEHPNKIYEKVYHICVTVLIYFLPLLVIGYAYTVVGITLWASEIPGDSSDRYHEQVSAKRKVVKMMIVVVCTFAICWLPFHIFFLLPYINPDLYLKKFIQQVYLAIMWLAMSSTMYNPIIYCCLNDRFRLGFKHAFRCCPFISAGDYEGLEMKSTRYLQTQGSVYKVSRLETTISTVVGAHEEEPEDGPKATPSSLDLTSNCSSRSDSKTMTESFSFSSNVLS

IC50 (Substance-P receptor [1])	Activity (Substance-P receptor [6])	SMILES	also measured
1.5 nM	–	C[C@@H](O[C@@H]1[C@@H](c2ccccc2)CN2C(=O)OC[C@H]12)c1cc(C(F)(F)F)cc(C(F)(F)F)c1	Activity (Substance-P receptor [2]): 31%; Activity (Meriones unguiculatus [3]): inactive
0.28 nM	–	C[C@@H](O[C@H]1CN(C(=O)OC(C)(C)C)[C@@H](CO)[C@@H]1c1ccc(F)cc1)c1cc(C(F)(F)F)cc(C(F)(F)F)c1	inhibition in vivo at 3 mg/kg (Meriones unguiculatus [4]): 0%; inhibition in vivo at 1 mg/kg (Meriones unguiculatus [3]): 16%
1.3 nM	–	C[C@@H](O[C@@H]1[C@@H](c2ccccc2)CN2C(=O)OC[C@@H]12)c1cc(C(F)(F)F)cc(C(F)(F)F)c1	Activity (Substance-P receptor [2]): 25%; Activity (Meriones unguiculatus [3]): inactive
–	–	C[C@H](O[C@H]1CN(C(=O)OC(C)(C)C)[C@@H](CO)[C@@H]1c1ccccc1)c1cc(C(F)(F)F)cc(C(F)(F)F)c1	Activity (Substance-P receptor [5]): 26%
0.33 nM	57 nM	C[C@@H](O[C@@H]1[C@@H](c2ccc(F)cc2)CN2C(=O)OC[C@@H]12)c1cc(C(F)(F)F)cc(C(F)(F)F)c1	Activity (Meriones unguiculatus [3]): inactive
0.88 nM	32 nM	C[C@@H](O[C@H]1CN2C(=O)N(C)C[C@H]2[C@@H]1c1ccc(F)cc1)c1cc(C(F)(F)F)cc(C(F)(F)F)c1	Activity (Meriones unguiculatus [3]): inactive
1.2 nM	–	C[C@@H](O[C@@H]1[C@@H](c2ccc(F)cc2)CN(C(=O)OC(C)(C)C)[C@H]1CO)c1cc(C(F)(F)F)cc(C(F)(F)F)c1	–
7.8 nM	–	C[C@@H](O[C@H]1[C@H](c2ccccc2)CN(C(=O)OC(C)(C)C)[C@H]1CO)c1cc(C(F)(F)F)cc(C(F)(F)F)c1	–
4.4 nM	–	C[C@@H](O[C@H]1[C@H](c2ccc(F)cc2)CN(C(=O)OC(C)(C)C)[C@H]1CO)c1cc(C(F)(F)F)cc(C(F)(F)F)c1	–
3.6 nM	–	C[C@@H](O[C@@H]1[C@@H](c2ccccc2)CN(C(=O)OC(C)(C)C)[C@H]1CO)c1cc(C(F)(F)F)cc(C(F)(F)F)c1	–
0.63 nM	–	C[C@@H](O[C@H]1CN(C(=O)OC(C)(C)C)[C@@H](CO)[C@@H]1c1ccccc1)c1cc(C(F)(F)F)cc(C(F)(F)F)c1	–
0.27 nM	37 nM	C[C@@H](O[C@H]1CN2C(=O)OC[C@@H]2[C@@H]1c1ccccc1)c1cc(C(F)(F)F)cc(C(F)(F)F)c1	inhibition in vivo at 1 mg/kg (Meriones unguiculatus [3]): 2.5%
–	–	C[C@H](O[C@@H]1[C@@H](c2ccccc2)CN(C(=O)OC(C)(C)C)[C@H]1CO)c1cc(C(F)(F)F)cc(C(F)(F)F)c1	Activity (Substance-P receptor [5]): 26%
–	–	C[C@H](O[C@@H]1[C@@H](c2ccc(F)cc2)CN(C(=O)OC(C)(C)C)[C@H]1CO)c1cc(C(F)(F)F)cc(C(F)(F)F)c1	Activity (Substance-P receptor [5]): 41%
0.06 nM	2 nM	C[C@@H](O[C@H]1CN2C(=O)NC[C@H]2[C@@H]1c1ccc(F)cc1)c1cc(C(F)(F)F)cc(C(F)(F)F)c1	inhibition in vivo at 3 mg/kg (Meriones unguiculatus [4]): 8%; inhibition in vivo at 1 mg/kg (Meriones unguiculatus [3]): 100%
1 nM	inactive	C[C@@H](O[C@@H]1[C@@H](c2ccc(F)cc2)CN2C(=O)OC[C@H]12)c1cc(C(F)(F)F)cc(C(F)(F)F)c1	Activity (Meriones unguiculatus [3]): inactive
2.7 nM	inactive	C[C@@H](O[C@H]1CN2C(=O)N(Cc3ccccc3)C[C@H]2[C@@H]1c1ccc(F)cc1)c1cc(C(F)(F)F)cc(C(F)(F)F)c1	Activity (Meriones unguiculatus [3]): inactive
0.14 nM	37 nM	C[C@@H](O[C@H]1CN2C(=O)OC[C@@H]2[C@@H]1c1ccc(F)cc1)c1cc(C(F)(F)F)cc(C(F)(F)F)c1	inhibition in vivo at 3 mg/kg (Meriones unguiculatus [4]): 0%; inhibition in vivo at 1 mg/kg (Meriones unguiculatus [3]): 49%
–	–	C[C@H](O[C@H]1[C@H](c2ccccc2)CN(C(=O)OC(C)(C)C)[C@H]1CO)c1cc(C(F)(F)F)cc(C(F)(F)F)c1	Activity (Substance-P receptor [5]): 13%
0.06 nM	2.2 nM	C[C@@H](O[C@H]1CN2C(=O)CC[C@H]2[C@@H]1c1ccc(F)cc1)c1cc(C(F)(F)F)cc(C(F)(F)F)c1	ED50 (Meriones unguiculatus [7]): 0.03 mg/kg; inhibition in vivo at 3 mg/kg (Meriones unguiculatus [4]): 100%; inhibition in vivo at 1 mg/kg (Meriones unguiculatus [3]): 100%
–	–	C[C@H](O[C@H]1[C@H](c2ccc(F)cc2)CN(C(=O)OC(C)(C)C)[C@H]1CO)c1cc(C(F)(F)F)cc(C(F)(F)F)c1	Activity (Substance-P receptor [5]): 39%
–	–	C[C@H](O[C@H]1CN(C(=O)OC(C)(C)C)[C@@H](CO)[C@@H]1c1ccc(F)cc1)c1cc(C(F)(F)F)cc(C(F)(F)F)c1	Activity (Substance-P receptor [5]): 92%
